Measured values reported in ChEMBL document CHEMBL3085688, “Thiazole-aminopiperidine hybrid analogues: design and synthesis of novel Mycobacterium tuberculosis GyrB inhibitors” (Eur J Med Chem, 2013).
Converted amounts (≈) assume the structure as drawn. The source made the active and inactive calls. The calls are words filed in the database; no cut-off is given here.

Assays:
[1] = Cytotoxicity against mouse RAW264.7 cells at 50 uM after 72 hrs by MTT assay; format: cell-based; conditions: read-out: INH
In short: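 RAW 264.7 cells were exposed to compounds for 72 h. Viability was scored by cellular MTT conversion to formazan.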

[2] = system: Mycobacterium tuberculosis; assay: Antimycobacterial activity against Mycobacterium tuberculosis H37Rv after 7 days by MABA assay; format: functional; conditions: 168 h
In short: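 M. tuberculosis H37Rv in 7H9-S medium with OADC, adjusted to McFarland No. 1 and diluted 1:20 for inoculum. Drugs were diluted in 7H9-S at four-fold the highest final concentration, then serially two-fold diluted in plates alongside drug-free growth and sterile controls. Alamar blue microplate read-out.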

Staphylococcus aureus = assay: Inhibition of Staphylococcus aureus GyrB
DNA gyrase subunit B = DNA gyrase subunit B (Mycobacterium smegmatis, UniProt P0C559); assay: Inhibition of Mycobacterium smegmatis GyrB ATPase activity expressed in Escherichia coli BL21 (DE3) after 2 hrs; design: species or system Mycolicibacterium smegmatis
DNA gyrase subunit B, sequence (P0C559 whole entry): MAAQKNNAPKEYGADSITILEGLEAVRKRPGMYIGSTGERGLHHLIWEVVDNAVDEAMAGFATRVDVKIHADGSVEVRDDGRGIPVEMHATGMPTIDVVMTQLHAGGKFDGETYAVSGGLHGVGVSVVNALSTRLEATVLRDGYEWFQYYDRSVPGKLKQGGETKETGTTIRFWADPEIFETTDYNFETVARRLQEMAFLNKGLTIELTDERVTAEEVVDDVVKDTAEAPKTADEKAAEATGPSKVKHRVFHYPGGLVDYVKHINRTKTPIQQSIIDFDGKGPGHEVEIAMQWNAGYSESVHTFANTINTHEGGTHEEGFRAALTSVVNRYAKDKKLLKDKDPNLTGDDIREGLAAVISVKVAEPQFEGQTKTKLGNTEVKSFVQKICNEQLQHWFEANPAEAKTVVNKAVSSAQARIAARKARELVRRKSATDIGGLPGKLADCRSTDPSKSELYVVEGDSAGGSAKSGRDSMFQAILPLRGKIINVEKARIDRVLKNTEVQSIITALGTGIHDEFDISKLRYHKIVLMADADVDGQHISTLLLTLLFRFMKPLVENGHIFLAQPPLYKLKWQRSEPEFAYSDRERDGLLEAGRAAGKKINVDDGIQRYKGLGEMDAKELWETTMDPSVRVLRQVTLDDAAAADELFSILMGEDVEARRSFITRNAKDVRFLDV

[3] = target: DNA gyrase subunit A/DNA gyrase subunit B (Mycobacterium tuberculosis (strain ATCC 25618 / H37Rv), UniProt P9WG45+P9WG47); assay: Inhibition of Mycobacterium tuberculosis DNA gyrase super coiling activity of relaxed pBR322 using ethidium bromide staining by agarose gel electrophoresis
DNA gyrase subunit A/DNA gyrase subunit B, sequence (P9WG45 whole entry): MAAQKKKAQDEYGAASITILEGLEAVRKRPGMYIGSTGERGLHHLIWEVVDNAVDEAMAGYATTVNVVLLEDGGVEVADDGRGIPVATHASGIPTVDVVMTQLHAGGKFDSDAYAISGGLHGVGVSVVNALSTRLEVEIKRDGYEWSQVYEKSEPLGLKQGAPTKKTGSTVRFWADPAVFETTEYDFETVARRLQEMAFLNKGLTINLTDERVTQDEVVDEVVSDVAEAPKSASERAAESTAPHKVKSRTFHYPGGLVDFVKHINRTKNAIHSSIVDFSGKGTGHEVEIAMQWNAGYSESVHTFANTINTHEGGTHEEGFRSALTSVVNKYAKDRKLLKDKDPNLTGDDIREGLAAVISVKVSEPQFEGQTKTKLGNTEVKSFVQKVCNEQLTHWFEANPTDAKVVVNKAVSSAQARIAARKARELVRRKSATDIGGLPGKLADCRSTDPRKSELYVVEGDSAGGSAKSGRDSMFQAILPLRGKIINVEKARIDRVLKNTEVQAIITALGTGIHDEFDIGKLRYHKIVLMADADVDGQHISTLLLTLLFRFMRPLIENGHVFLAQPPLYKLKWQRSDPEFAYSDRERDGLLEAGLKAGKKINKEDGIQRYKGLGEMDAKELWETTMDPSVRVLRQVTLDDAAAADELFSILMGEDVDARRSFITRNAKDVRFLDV
DNA gyrase subunit A/DNA gyrase subunit B, sequence (P9WG47 whole entry): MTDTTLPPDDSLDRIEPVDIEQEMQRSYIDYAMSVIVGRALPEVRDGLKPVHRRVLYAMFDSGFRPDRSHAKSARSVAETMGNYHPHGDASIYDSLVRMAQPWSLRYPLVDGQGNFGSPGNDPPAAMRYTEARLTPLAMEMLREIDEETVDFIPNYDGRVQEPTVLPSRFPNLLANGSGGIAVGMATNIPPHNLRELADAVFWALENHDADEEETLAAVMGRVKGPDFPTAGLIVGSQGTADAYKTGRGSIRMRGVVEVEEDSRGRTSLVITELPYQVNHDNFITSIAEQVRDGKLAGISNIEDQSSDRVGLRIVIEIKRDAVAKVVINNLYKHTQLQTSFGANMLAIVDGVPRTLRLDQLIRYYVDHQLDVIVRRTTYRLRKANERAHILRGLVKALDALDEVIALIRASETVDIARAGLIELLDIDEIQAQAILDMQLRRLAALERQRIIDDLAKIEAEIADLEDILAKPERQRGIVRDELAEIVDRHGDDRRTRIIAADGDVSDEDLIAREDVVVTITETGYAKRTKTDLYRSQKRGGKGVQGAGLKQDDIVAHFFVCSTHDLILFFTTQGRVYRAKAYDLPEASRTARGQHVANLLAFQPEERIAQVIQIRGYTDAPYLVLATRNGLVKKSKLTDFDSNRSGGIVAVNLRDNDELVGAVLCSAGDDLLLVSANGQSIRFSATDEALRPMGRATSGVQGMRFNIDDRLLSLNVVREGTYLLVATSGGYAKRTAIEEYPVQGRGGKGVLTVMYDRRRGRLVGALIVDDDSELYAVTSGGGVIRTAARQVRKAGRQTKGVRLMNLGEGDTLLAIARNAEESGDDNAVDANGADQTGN

Escherichia coli = assay: Inhibition of Escherichia coli DNA gyrase

| SMILES | cytotoxicity at 72 h, 50 µM [1] [%] | MIC [2] [µM] | inhibition (Staphylococcus aureus) | IC50 (DNA gyrase subunit B) [µM] | IC50 [3] [µM] | inhibition (Escherichia coli) |
| --- | --- | --- | --- | --- | --- | --- |
| CCOC(=O)c1sc(-c2ccccn2)nc1N1CCC(NCc2ccc(OC)cc2)CC1 | 4.62 | 55.2 (≈ 25 µg/mL) |  |  |  |  |
| CCOC(=O)c1sc(-c2ccncc2)nc1N1CCC(NCc2ccc(OC)cc2)CC1 | 16.1 | 110 (≈ 50 µg/mL) |  |  |  |  |
| CCOC(=O)c1sc(-c2ccccn2)nc1N1CCC(NCc2ccc(Cl)cc2Cl)CC1 | 18.6 | 50.9 (≈ 25 µg/mL) |  |  |  |  |
| CCOC(=O)c1sc(-c2ccncc2)nc1N1CCC(NCc2ccc(Cl)c(Cl)c2)CC1 | 32.2 | 102 (≈ 50 µg/mL) |  |  |  |  |
| CCOC(=O)c1sc(-c2ccncc2)nc1N1CCC(NCc2ccc(F)cc2)CC1 | 17.4 | 56.8 (≈ 25 µg/mL) |  |  |  |  |
| CCOC(=O)c1sc(-c2ccncc2)nc1N1CCC(NCc2ccc(Cl)cc2Cl)CC1 | 18.4 | 25.4 (≈ 12.5 µg/mL) | inactive | 27.1 |  |  |
| CCOC(=O)c1sc(-c2ccccn2)nc1N1CCC(NCc2ccc(Cl)c(Cl)c2)CC1 | 30.1 | > 102 |  |  |  |  |
| CCOC(=O)c1sc(-c2ccccc2)nc1N1CCC(NCc2ccc(OCc3ccccc3)cc2)CC1 | 18.4 | 47.4 (≈ 25 µg/mL) |  |  |  |  |
| CCOC(=O)c1sc(-c2ccccc2)nc1N1CCC(NCc2ccc(F)cc2)CC1 | 6.23 | 28.4 (≈ 12.5 µg/mL) | inactive | 24 | 27.1 | inactive |
| CCOC(=O)c1sc(-c2ccccn2)nc1N1CCC(NCc2ccc(C(F)(F)F)cc2)CC1 | 14.6 | 51 (≈ 25 µg/mL) |  |  |  |  |
| CCOC(=O)c1sc(-c2ccccc2)nc1N1CCC(NCc2ccc(Cl)cc2Cl)CC1 | 9.43 | 51 (≈ 25 µg/mL) |  |  |  |  |
| CCOC(=O)c1sc(-c2ccccn2)nc1N1CCC(NCc2ccc(OCc3ccccc3)cc2)CC1 | 12.8 | 47.3 (≈ 25 µg/mL) |  |  |  |  |
| CCOC(=O)c1sc(-c2ccccc2)nc1N1CCC(NCc2ccc(C(F)(F)F)cc2)CC1 | 22.7 | 102 (≈ 50 µg/mL) |  |  |  |  |
| CCOC(=O)c1sc(-c2ccccc2)nc1N1CCC(NCc2ccc(OC)cc2)CC1 | 8.4 | > 111 |  |  |  |  |
| CCOC(=O)c1sc(-c2ccncc2)nc1N1CCC(NCc2ccc(C(F)(F)F)cc2)CC1 | 18.1 | 102 (≈ 50 µg/mL) |  |  |  |  |
| CCOC(=O)c1sc(-c2ccncc2)nc1N1CCC(NCc2ccc(OCc3ccccc3)cc2)CC1 | 8.04 | 47.3 (≈ 25 µg/mL) |  |  |  |  |
| CCOC(=O)c1sc(-c2ccccn2)nc1N1CCC(NCc2cccc(C(F)(F)F)c2)CC1 | 19.2 | 25.5 (≈ 12.5 µg/mL) | inactive | 29.1 |  |  |
| CCOC(=O)c1sc(-c2ccncc2)nc1N1CCC(NCc2cccc(C(F)(F)F)c2)CC1 | 14.3 | 51 (≈ 25 µg/mL) |  |  |  |  |
| CCOC(=O)c1sc(-c2ccccc2)nc1N1CCC(NCc2ccc(Cl)c(Cl)c2)CC1 | 18.1 | > 102 |  |  |  |  |
| CCOC(=O)c1sc(-c2ccccn2)nc1N1CCC(NCc2ccc(F)cc2)CC1 | 12.6 | 28.4 (≈ 12.5 µg/mL) |  |  |  |  |
| CCOC(=O)c1sc(-c2ccccn2)nc1N1CCC(NCc2ccccc2)CC1 | 14.6 | 59.2 (≈ 25 µg/mL) |  |  |  |  |
| CCOC(=O)c1sc(-c2ccncc2)nc1N1CCC(NCc2ccccc2)CC1 | 10.8 | 59.2 (≈ 25 µg/mL) |  |  |  |  |
| CCOC(=O)c1sc(-c2ccccc2)nc1N1CCC(NCc2ccccc2)CC1 | 11.7 | 119 (≈ 50 µg/mL) |  |  |  |  |
| CCOC(=O)c1sc(-c2ccccc2)nc1N1CCC(NCc2cccc(C(F)(F)F)c2)CC1 | 28.1 | 102 (≈ 50 µg/mL) | inactive | 26.9 |  |  |
| CO[C@@H]1[C@@H](OC(N)=O)[C@@H](O)[C@H](Oc2ccc3c(O)c(NC(=O)c4ccc(O)c(CC=C(C)C)c4)c(=O)oc3c2C)OC1(C)C [NOVOBIOCIN] |  | > 200 | inactive |  |  | inactive |
